According to ChEMBL document CHEMBL4732121, “Imidazo[1,2-a]quinoxalines for melanoma treatment with original mechanism of action” (Eur J Med Chem, 2021):
One block for each compound: values may come before it. Calls of active or inactive are those of the source. No cut-off for these calls is given here.

Experiments:
[1] = system: A-375; assay: Antiproliferative activity against human A-375 cells assessed as reduction in cell viability measured after 96 hrs by MTT assay; type: functional, cell-based; conditions: Homo sapiens, A-375, 96 h
Method in brief: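 A375 cells in RPMI-1640 with 10% heat-inactivated FBS, 2 mM L-glutamine and antibiotics, 37°C, 5% CO₂. Seeded at 5000 cells/well and attached overnight, then exposed to 10⁻⁵–3.2.10⁻⁹ M in 0.15% DMSO/medium for 96 h. MTT at 0.5 mg/ml final for 4 h, formazan dissolved in 10% SDS/0.01 M HCl, OD 570 nm. At least three experiments in triplicate; IC50 from sigmoidal dose–response curves.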

[2] = Toxicity in Balb/c nude mouse xenografted with human A-375 cells assessed as effect on gut pathology at 75 mg/kg, ip administered 3 times a week during first week and twice a week for 2 week measured post last dose by pathological analysis; type: organism-based; conditions: in vivo, 504 h, time 3 weeks
Method in brief: (§1)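 Balb/c nude mice inoculated s.c. in right flank with 10×10^6 A375 cells in PBS under isoflurane; dosing started once mean tumor volume reached 110-130 mm3, groups allocated Day 14. IP dosing for three weeks; vehicle DMSO/Tween 80 (vol/vol) plus injectable saline (8 vol), solutions made daily. Body weight followed during treatment; gross pathology at study termination; n = 4 mice per group reported.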

[3] = system: A-375; assay: Antitumor activity against human A-375 cells xenografted in Balb/c nude mouse assessed as reduction in mitotic index at 30 mg/kg, ip administered 5 times a week for 3 weeks measured post last dose; type: functional, organism-based
Method in brief: (§2)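 Balb/c nude mice given 10×10^6 A375 cells in PBS subcutaneously in the right flank under isoflurane. Groups of 6-12 allocated on Day 14 at 110-130 mm^3 mean tumor volume; dosed ip for three weeks. Drug in DMSO/Tween 80 (1:1) diluted with saline; vehicle DMSO/Tween 80/saline (1:1:8). Tumors fixed in buffered 3.7% formalin and read blind by a veterinary pathologist after mid-sagittal section.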

[4] = system: A2058; assay: Antiproliferative activity against human A2058 cells assessed as reduction in cell viability measured after 96 hrs by MTT assay; type: functional, cell-based; conditions: A2058, 96 h
[5] = system: A-375; assay: Antitumor activity against human A-375 cells xenografted in Balb/c nude mouse assessed as reduction in tumor size at 30 mg/kg, ip administered 5 times a week for 3 weeks by caliper method; type: functional, organism-based; method in brief: as §2
[6] = system: A-375; assay: Antitumor activity against human A-375 cells xenografted in Balb/c nude mouse assessed as reduction in tumor weight at 30 mg/kg, ip administered 5 times a week for 3 weeks measured post last dose; type: functional, organism-based; method in brief: as §2
[7] = system: MeWo; assay: Antiproliferative activity against human MeWo cells assessed as reduction in cell viability measured after 96 hrs by MTT assay; type: functional, cell-based
[8] = system: A-375; assay: Antitumor activity against human A-375 cells xenografted in Balb/c nude mouse assessed as change in tumor stroma at 30 mg/kg, ip administered 5 times a week for 3 weeks measured post last dose by trichrome staining based histopathological analysis; type: functional, organism-based; method in brief: as §2
[9] = system: A-375; assay: Antitumor activity against human A-375 cells xenografted in Balb/c nude mouse assessed as reduction in mitotic index at 25 mg/kg, ip administered 3 times a week for 3 weeks measured post last dose; type: functional, organism-based; method in brief: as §2
[10] = system: A-375; assay: Antitumor activity against human A-375 cells xenografted in Balb/c nude mouse assessed as change in tumor inflammation at 30 mg/kg, ip administered 5 times a week for 3 weeks measured post last dose by trichrome staining based histopathological analysis; type: functional, organism-based; method in brief: as §2
[11] = system: A-375; assay: Antitumor activity against human A-375 cells xenografted in Balb/c nude mouse assessed as reduction in cell invasion at 75 mg/kg, ip administered 3 times a week during first week and twice a week for next 2 weeks measured post last dose; type: functional, organism-based; conditions: time 3.0 weeks; method in brief: as §2
[12] = system: A-375; assay: Antitumor activity against human A-375 cells xenografted in Balb/c nude mouse assessed as change in tumor inflammation at 25 mg/kg, ip administered 3 times a week for 3 weeks measured post last dose by trichrome staining based histopathological analysis; type: functional, organism-based; method in brief: as §2
[13] = system: A-375; assay: Antitumor activity against human A-375 cells xenografted in Balb/c nude mouse assessed as reduction in tumor size at 75 mg/kg, ip administered 3 times a week during first week and twice a week for 2 week by caliper method relative to control; type: functional; parameters: scale not given: the % may be the effect or the level left; conditions: time 3 weeks; method in brief: as §2
[14] = Toxicity in Balb/c nude mouse xenografted with human A-375 cells assessed as adverse effect at 30 mg/kg, ip administered 5 times a week for 3 weeks; type: organism-based; conditions: in vivo, 504 h
[15] = Toxicity in Balb/c nude mouse xenografted with human A-375 cells assessed as reduction in body weight at 75 mg/kg, ip administered 3 times a week during first week and twice a week for 2 week; type: organism-based; conditions: in vivo, 504 h, time 3 weeks; method in brief: as §1
[16] = system: A-375; assay: Antitumor activity against human A-375 cells xenografted in Balb/c nude mouse assessed as change in tumor stroma at 75 mg/kg, ip administered 3 times a week during first week and twice a week for next 2 weeks measured post last dose by trichrome staining based histopathological analysis; type: functional, organism-based; conditions: time 3.0 weeks; method in brief: as §2
[17] = system: A-375; assay: Antitumor activity against human A-375 cells xenografted in Balb/c nude mouse assessed as change in tumor inflammation at 75 mg/kg, ip administered 3 times a week during first week and twice a week for next 2 weeks measured post last dose by trichrome staining based histopathological analysis; type: functional, organism-based; conditions: time 3.0 weeks; method in brief: as §2
[18] = Toxicity in Balb/c nude mouse xenografted with human A-375 cells assessed as effect on liver pathology at 75 mg/kg, ip administered 3 times a week during first week and twice a week for 2 week measured post last dose by pathological analysis; type: organism-based; conditions: in vivo, 504 h, time 3 weeks; method in brief: as §1
[19] = Cytotoxicity against human PBMC cells assessed as reduction in cell viability at 0.2 mM measured after 96 hrs by MTT assay; type: cell-based; conditions: 200 µM
[20] = system: A-375; assay: Antitumor activity against human A-375 cells xenografted in Balb/c nude mouse assessed as reduction in tumor weight at 75 mg/kg, ip administered 3 times a week during first week and twice a week for next 2 weeks measured post last dose; type: functional, organism-based; conditions: time 3.0 weeks; method in brief: as §2
[21] = Toxicity in Balb/c nude mouse xenografted with human A-375 cells assessed as pathological changes at 30 mg/kg, ip administered 5 times a week for 3 weeks measured post last dose by histopathological analysis; type: organism-based; conditions: in vivo, 504 h
[22] = system: A-375; assay: Antitumor activity against human A-375 cells xenografted in Balb/c nude mouse assessed as vascularization at 30 mg/kg, ip administered 5 times a week for 3 weeks measured post last dose by trichrome staining based histopathological analysis; type: functional, organism-based; method in brief: as §2
[23] = system: A-375; assay: Antitumor activity against human A-375 cells xenografted in Balb/c nude mouse assessed as reduction in tumor size at 25 mg/kg, ip administered 3 times a week for 3 weeks by caliper method relative to control; type: functional; parameters: scale not given: the % may be the effect or the level left; method in brief: as §2
[24] = Toxicity in Balb/c nude mouse xenografted with human A-375 cells assessed as effect on pancreas pathology at 75 mg/kg, ip administered 3 times a week during first week and twice a week for 2 week measured post last dose by pathological analysis; type: organism-based; conditions: in vivo, 504 h, time 3 weeks; method in brief: as §1
[25] = system: A-375; assay: Antitumor activity against human A-375 cells xenografted in Balb/c nude mouse assessed as vascularization at 75 mg/kg, ip administered 3 times a week during first week and twice a week for next 2 weeks measured post last dose by trichrome staining based histopathological analysis; type: functional, organism-based; conditions: time 3.0 weeks; method in brief: as §2
[26] = system: A-375; assay: Antitumor activity against human A-375 cells xenografted in Balb/c nude mouse assessed as reduction in mitotic index at 75 mg/kg, ip administered 3 times a week during first week and twice a week for next 2 weeks measured post last dose; type: functional, organism-based; conditions: time 3.0 weeks; method in brief: as §2
[27] = Toxicity in Balb/c nude mouse xenografted with human A-375 cells assessed as effect on spleen pathology at 75 mg/kg, ip administered 3 times a week during first week and twice a week for 2 week measured post last dose by pathological analysis; type: organism-based; conditions: in vivo, 504 h, time 3 weeks; method in brief: as §1
[28] = Toxicity in Balb/c nude mouse xenografted with human A-375 cells assessed as morbidity at 75 mg/kg, ip administered 3 times a week during first week and twice a week for 2 week; type: organism-based; conditions: in vivo, 504 h, time 3 weeks; method in brief: as §1
[29] = system: A-375; assay: Antitumor activity against human A-375 cells xenografted in Balb/c nude mouse assessed as reduction in tumor weight at 25 mg/kg, ip administered 3 times a week for 3 weeks measured post last dose; type: functional, organism-based; method in brief: as §2
[30] = system: A-375; assay: Antitumor activity against human A-375 cells xenografted in Balb/c nude mouse assessed as change in tumor stroma at 25 mg/kg, ip administered 3 times a week for 3 weeks measured post last dose by trichrome staining based histopathological analysis; type: functional, organism-based; method in brief: as §2
[31] = Toxicity in Balb/c nude mouse xenografted with human A-375 cells assessed as mortality at 75 mg/kg, ip administered 3 times a week during first week and twice a week for 2 week; type: organism-based; conditions: in vivo, 504 h, time 3 weeks; method in brief: as §1
[32] = system: A-375; assay: Antitumor activity against human A-375 cells xenografted in ip dosed Balb/c nude mouse assessed as reduction in tumor weight administered 3 times a week for 3 weeks measured post last dose; type: functional, organism-based; conditions: dose 25-75 mg/kg
[33] = Inhibition of pig brain tubulin polymerization at 5 uM measured after 45 mins by turbidimetry based spectrophotometric method relative to control; type: tissue-based, Sus scrofa; conditions: 0.75 h
[34] = system: A-375; assay: Antitumor activity against human A-375 cells xenografted in Balb/c nude mouse assessed as reduction in cell invasion at 25 mg/kg, ip administered 3 times a week for 3 weeks measured post last dose; type: functional, organism-based; method in brief: as §2
[35] = system: A-375; assay: Antitumor activity against human A-375 cells xenografted in ip dosed Balb/c nude mouse assessed as reduction in tumor size administered 3 times a week for 3 weeks by caliper method; type: functional, organism-based; conditions: dose 25-75 mg/kg
[36] = system: A-375; assay: Antitumor activity against human A-375 cells xenografted in Balb/c nude mouse assessed as vascularization at 25 mg/kg, ip administered 3 times a week for 3 weeks measured post last dose by trichrome staining based histopathological analysis; type: functional, organism-based; method in brief: as §2
[37] = system: A-375; assay: Antitumor activity against human A-375 cells xenografted in Balb/c nude mouse assessed as reduction in cell invasion at 30 mg/kg, ip administered 5 times a week for 3 weeks measured post last dose; type: functional, organism-based; method in brief: as §2
[38] = Toxicity in Balb/c nude mouse xenografted with human A-375 cells assessed as change in body weight at 30 mg/kg, ip administered 5 times a week for 3 weeks; type: organism-based; conditions: in vivo, 504 h
[39] = system: IPC-298; assay: Antiproliferative activity against human IPC-298 cells assessed as reduction in cell viability measured after 96 hrs by MTT assay; type: functional, cell-based; conditions: IPC-298, 96 h

SMILES: CNc1nc2ccc(C(F)(F)F)cc2n2c(-c3ccc(O)c(O)c3)cnc12
IC50 [1]: > 10000 nM

SMILES: CNc1nc2ccccc2n2c(-c3ccc(O)c(O)c3)cnc12
Activity [2]: Toxic
Activity [3]: Active
IC50 [4]: 4 nM
Activity [5]: Active
Activity [6]: Active
IC50 [7]: 3 nM
Activity [8]: inactive
Activity [9]: Active
Activity [10]: inactive
Activity [11]: Active
Activity [12]: inactive
Activity [13]: 80%
Activity [14]: Non-Toxic
Activity [15]: Toxic
Activity [16]: inactive
Activity [17]: inactive
Activity [18]: Toxic
Activity [19]: Non-Toxic
Activity [20]: Active
Activity [21]: Non-Toxic
Activity [22]: inactive
Activity [23]: 50%
Activity [24]: Toxic
Activity [25]: inactive
Activity [26]: Active
Activity [27]: Toxic
Activity [28]: Toxic
Activity [29]: Active
Activity [30]: inactive
Activity [31]: Toxic
Activity [32]: Dose-dependent effect
inhibition (INH) [33]: Not Active
Activity [34]: Active
Activity [35]: Dose-dependent effect
Activity [36]: inactive
Activity [37]: Active
IC50 [1]: 3 nM
Activity [38]: Non-Toxic
IC50 [39]: 40 nM

SMILES: CNc1nc2cc(OC(F)(F)F)ccc2n2c(-c3ccc(OC)c(OC)c3)cnc12
IC50 [1]: 3490 nM

SMILES: COc1ccc(-c2cnc3c(OC)nc4ccccc4n23)cc1OC
IC50 [1]: 2930 nM

The next lines start with the values.

IC50 [1]: 193 nM
SMILES: CNc1nc2ccccc2n2c(-c3ccc(OC)c(OC)c3)cnc12

IC50 [1]: > 10000 nM
SMILES: CNc1nc2ccccc2n2ccnc12

IC50 [1]: > 10000 nM
SMILES: CNc1nccn2c(-c3ccc(OC)c(OC)c3)cnc12
